Experimental data published in ChEMBL document CHEMBL4828710, “Lead optimization to improve the antiviral potency of 2-aminobenzamide derivatives targeting HIV-1 Vif-A3G axis” (Eur J Med Chem, 2021).
The source made the active and inactive calls. The calls are words filed in the database; no cut-off is given here.

Tests used:
[1] = tested on: Human immunodeficiency virus 1; assay: Antiviral activity against HIV13B infected in human H9 cells assessed as p24 level incubated for 7 days by ELISA; assay type: functional, organism-based; details: Human immunodeficiency virus 1, 3B, H9, 168 h
Summary of the method: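 H9 cells were infected with HIV-1 IIIB at MOI 0.03 for 2 h, washed three times and resuspended in RPMI-1640. Infected cells (4 × 10⁴/well) were cultured with serially diluted compound at 37 °C in 5% CO₂ for 7 days. Supernatant p24 was measured by in-house ELISA, and EC50 was calculated.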

[2] = Therapeutic index, ratio of CC50 for cytotoxicity against human H9 cells to EC50 for antiviral activity against HIV13B; assay type: toxicity, cell-based; details: read-out: TI
Summary of the method: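 TI = CC50/EC50. For EC50, H9 cells were infected with HIV-1 IIIB at MOI 0.03 for 2 h, washed three times, plated at 4 × 10⁴ cells/well with serial compound dilutions, and kept 7 days at 37 °C, 5% CO₂; supernatant p24 was read by in-house ELISA. For CC50, uninfected H9 cells at 2 × 10⁵/well in RPMI-1640 with 10% FBS were kept 7 days, then read by MTT.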

[3] = tested on: H9; assay: Cytotoxicity against human H9 cells assessed as cell viability incubated for 7 days by MTT colorimetric assay; assay type: functional; details: H9, 168 h, time 7 day
Summary of the method: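 H9 cells (2 × 10⁵/well) were incubated with varying compound concentrations in RPMI-1640 with 10% FBS at 37 °C in 5% CO₂ for seven days. Viability was read by MTT colorimetric assay, and CC50 was calculated.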

[4] = tested on: Human immunodeficiency virus; assay: Antiviral activity against FI resistant HIV PNL4-3-3gp41(364)V38A N42T infected in human TZM-bl cells assessed as inhibition of replication for 48 hrs by microplate reader method; assay type: functional, organism-based
[5] = tested on: Human immunodeficiency virus 1; assay: Antiviral activity against NNRTI resistant HIV1 A17 infected in human TZM-bl cells assessed as inhibition of replication for 48 hrs by microplate reader method; assay type: functional, organism-based; details: Human immunodeficiency virus 1, A17, TZM-bl
[6] = tested on: Human immunodeficiency virus 1; assay: Antiviral activity against NRTI resistant HIV1-4755-5 infected in human TZM-bl cells assessed as inhibition of replication for 48 hrs by microplate reader method; assay type: functional, organism-based; details: Human immunodeficiency virus 1, 4755-5, TZM-bl
[7] = tested on: Human immunodeficiency virus 1; assay: Antiviral activity against IN resistant HIV1 pYU2G14OS/Q148H infected in human TZM-bl cells assessed as inhibition of replication for 48 hrs by microplate reader method; assay type: functional, organism-based; details: Human immunodeficiency virus 1, pYU2G14OS/Q148H
[8] = target: Virion infectivity factor (Human immunodeficiency virus type 1 group M subtype B (isolate NY5)(HIV-1)) (UniProt P12504); assay: Reversal of HIV1 Vif mediated A3G degradation in HIV1 infected human H9 cells for 48 hrs by western blotting analysis; assay type: cell-based; details: Human immunodeficiency virus 1
Summary of the method: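 Cells expressing A3G-HA and Vif were treated with compound at 50, 10 and 2 (three concentrations) at 37 °C for 48 h. They were then washed in ice-cold PBS and lysed in RIPA. A3G-HA and Vif were detected by SDS-PAGE, PVDF transfer, primary antibodies overnight at 4 °C, and HRP secondary for 2 h at room temperature, with chemiluminescence on X-ray film.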

[9] = tested on: H9; assay: Reduction in HIV1 Vif expression in HIV1 infected human H9 cells assessed as for 48 hrs by western blotting analysis; assay type: functional, cell-based; details: Human immunodeficiency virus 1, dose 2-50 µM
Summary of the method: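 Cells were exposed to the compound at […] at 37 °C for 48 h, then washed with ice-cold PBS and lysed in RIPA buffer. A3G-HA and Vif were resolved by SDS-PAGE and transferred to PVDF. Blots were probed overnight at 4 °C with primary antibodies, then 2 h at room temperature with HRP secondary antibodies. Bands were visualized by chemiluminescence on X-ray film.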

[10] = tested on: Human immunodeficiency virus 1; assay: Antiviral activity against PI resistant HIV-1 L70R/M461/L63P/V82T/184V infected in human TZM-bl cells assessed as inhibition of replication for 48 hrs by microplate reader method; assay type: functional, organism-based; details: Human immunodeficiency virus 1, L70R/M461/L63P/V82T/184V

Virion infectivity factor (Human immunodeficiency virus type 1 group M subtype B (isolate NY5)(HIV-1)), sequence (P12504 whole entry): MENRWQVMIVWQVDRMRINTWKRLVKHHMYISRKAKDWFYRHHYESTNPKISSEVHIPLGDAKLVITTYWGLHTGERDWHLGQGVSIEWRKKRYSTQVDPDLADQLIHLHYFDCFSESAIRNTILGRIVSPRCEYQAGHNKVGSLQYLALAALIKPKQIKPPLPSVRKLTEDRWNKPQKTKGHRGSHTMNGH

| Structure (SMILES) | EC50 [1] | selectivity ratio [2] | CC50 [3] | also measured |
| --- | --- | --- | --- | --- |
| COc1ccc(OC)c(NC(=O)c2c(N)cccc2S(=O)(=O)c2ccc([N+](=O)[O-])cc2)c1 | 3.97 µM | > 50.4 | > 200 µM |  |
| COc1ccc(Cl)cc1NC(=O)c1c(N)ncnc1Sc1ccc([N+](=O)[O-])cc1 | 20 µM | 0.11 | 2.22 µM |  |
| COc1ccc(NC(=O)c2c(N)cccc2S(=O)(=O)c2ccc([N+](=O)[O-])cc2)cc1 | > 100 µM |  |  |  |
| COc1ccc(F)cc1NC(=O)c1c(N)cccc1Sc1ccc([N+](=O)[O-])cc1 | 2.12 µM | > 47.2 | > 100 µM |  |
| COc1ccccc1NC(=O)c1c(N)ncnc1Sc1ccc([N+](=O)[O-])cc1 | 9.73 µM | 3.38 | 32.9 µM |  |
| COc1ccc(NC(=O)c2c(N)cccc2S(=O)(=O)c2ccc([N+](=O)[O-])cc2)cc1OC | 15.5 µM | > 6.45 | > 100 µM |  |
| COc1ccc(C(=O)O)cc1NC(=O)c1c(N)cccc1S(=O)(=O)c1ccc([N+](=O)[O-])cc1 | > 100 µM |  |  |  |
| COc1ccc(C(=O)O)cc1NC(=O)c1c(N)cccc1Sc1ccc([N+](=O)[O-])cc1 | 0.42 µM | > 238 | > 100 µM |  |
| COc1cc(O)ccc1NC(=O)c1c(N)cccc1S(=O)(=O)c1ccc([N+](=O)[O-])cc1 | 5.77 µM | 9.48 | 54.7 µM |  |
| COc1ccc(NC(=O)c2c(N)cccc2S(=O)(=O)c2ccc([N+](=O)[O-])cc2)cc1O | > 100 µM |  |  |  |
| Cc1cc(Br)ccc1NC(=O)c1c(N)cccc1S(=O)(=O)c1ccc([N+](=O)[O-])cc1 | > 100 µM |  |  |  |
| COc1ccc(F)cc1NC(=O)c1c(N)cccc1S(=O)(=O)c1ccc([N+](=O)[O-])cc1 | 1.93 µM | 46.4 | 89.6 µM |  |
| COc1ccc(O)cc1NC(=O)c1c(N)cccc1Sc1ccc([N+](=O)[O-])cc1 | 0.47 µM | > 213 | > 100 µM |  |
| Nc1cccc(S(=O)(=O)c2ccc([N+](=O)[O-])cc2)c1C(=O)Nc1ccc(O)cc1 | 4.59 µM |  | 32.5 µM |  |
| COc1ccc(OCCN2CCOCC2)cc1NC(=O)c1c(N)cccc1Sc1ccc([N+](=O)[O-])cc1 | > 100 µM |  |  |  |
| Nc1cccc(S(=O)(=O)c2ccc([N+](=O)[O-])cc2)c1C(=O)Nc1ccc(Cl)cc1F | 10.3 µM | > 9.71 | > 100 µM |  |
| Nc1ccn([C@@H]2CS[C@H](CO)O2)c(=O)n1 [LAMIVUDINE] | 0.21 µM | > 976 | > 200 µM |  |
| COc1ccccc1NC(=O)c1c(N)cccc1S(=O)(=O)c1ccc([N+](=O)[O-])cc1 | 0.34 µM | > 1380 | > 468 µM |  |
| COc1ccc(OC)c(NC(=O)c2c(N)cccc2Sc2ccc([N+](=O)[O-])cc2)c1 | 4.05 µM | > 49.4 | > 200 µM |  |
| COc1ccc(OCCO)cc1NC(=O)c1c(N)cccc1Sc1ccc([N+](=O)[O-])cc1 | > 100 µM |  |  |  |
| COc1ccc(F)cc1NC(=O)c1c(N)ncnc1Sc1ccc([N+](=O)[O-])cc1 | 41.1 µM | 0.65 | 26.6 µM |  |
| COc1ccc(O)cc1NC(=O)c1c(N)cccc1S(=O)(=O)c1ccc([N+](=O)[O-])cc1 | 0.07 µM | 3700 | 259 µM | EC50 [4]: 3.02 µM; EC50 [5]: 46.4 µM; EC50 [6]: 8.4 µM; EC50 [7]: 3.74 µM; Activity [8]: Dose-Dependent Effect; Activity [9]: Active; EC50 [10]: 4.39 µM |
| COc1cccc(NC(=O)c2c(N)cccc2S(=O)(=O)c2ccc([N+](=O)[O-])cc2)c1 | > 100 µM |  |  |  |
| COc1cc(NC(=O)c2c(N)cccc2S(=O)(=O)c2ccc([N+](=O)[O-])cc2)cc(OC)c1 | > 100 µM |  |  |  |
| Nc1cccc(S(=O)(=O)c2ccc([N+](=O)[O-])cc2)c1C(=O)Nc1cccc(O)c1 | > 100 µM |  |  |  |
| Cc1cc(C)cc(NC(=O)c2c(N)cccc2S(=O)(=O)c2ccc([N+](=O)[O-])cc2)c1 | 26.4 µM | > 3.79 | > 100 µM |  |
| COc1ccc(OCCCO)cc1NC(=O)c1c(N)cccc1Sc1ccc([N+](=O)[O-])cc1 | > 100 µM |  |  |  |
| COc1ccc(NC(=O)c2c(N)cccc2S(=O)(=O)c2ccc([N+](=O)[O-])cc2)c(OC)c1 | 3.58 µM | > 27.9 | > 100 µM |  |
| COc1ccc(O)cc1NC(=O)c1c(N)ncnc1Sc1ccc([N+](=O)[O-])cc1 | 40.6 µM | 0.88 | 35.8 µM |  |
